Results published in ChEMBL document CHEMBL1142704, “Design and biological evaluation of linear and cyclic phosphopeptide ligands of the N-terminal SH2 domain of protein tyrosine phosphatase SHP-1” (J Med Chem, 2005).
*1 amine or outer side, *2 acyl side, *3 side chain or, on linkers, in order; H or OH if unused. Where a SMILES comes first, the peptide text is derived from it. Bridges are numbered along the chain shown (N, C = ends). [ ]: non-standard residue; d: D form. X1 = O=C(CC[C@H](N[*:1])C(=O)[*:2])CN[*:3]; X4 = O=C([C@@H](N[*:1])C(O)c1ccccc1)[*:2]; X5 = O=C(CN[*:3])C[C@H](N[*:1])C(=O)[*:2]; pY = N[C@@H](Cc1ccc(OP(=O)(O)O)cc1)C(=O)O; hPhe = N[C@@H](CCc1ccccc1)C(=O)O; Tic = O=C(O)[C@@H]1Cc2ccccc2CN1; Nle = CCCC[C@H](N)C(=O)O; CO = O=C([*:1])[*:2]

Experiments:
[1] = target: T1, Tyrosine-protein phosphatase non-receptor type 6 (Homo sapiens, UniProt P29350); assay: Dissociation constant for the interaction with the GST-N-SH2 domain of SHP-1
T1 sequence (P29350 whole entry, the tested form may be a part): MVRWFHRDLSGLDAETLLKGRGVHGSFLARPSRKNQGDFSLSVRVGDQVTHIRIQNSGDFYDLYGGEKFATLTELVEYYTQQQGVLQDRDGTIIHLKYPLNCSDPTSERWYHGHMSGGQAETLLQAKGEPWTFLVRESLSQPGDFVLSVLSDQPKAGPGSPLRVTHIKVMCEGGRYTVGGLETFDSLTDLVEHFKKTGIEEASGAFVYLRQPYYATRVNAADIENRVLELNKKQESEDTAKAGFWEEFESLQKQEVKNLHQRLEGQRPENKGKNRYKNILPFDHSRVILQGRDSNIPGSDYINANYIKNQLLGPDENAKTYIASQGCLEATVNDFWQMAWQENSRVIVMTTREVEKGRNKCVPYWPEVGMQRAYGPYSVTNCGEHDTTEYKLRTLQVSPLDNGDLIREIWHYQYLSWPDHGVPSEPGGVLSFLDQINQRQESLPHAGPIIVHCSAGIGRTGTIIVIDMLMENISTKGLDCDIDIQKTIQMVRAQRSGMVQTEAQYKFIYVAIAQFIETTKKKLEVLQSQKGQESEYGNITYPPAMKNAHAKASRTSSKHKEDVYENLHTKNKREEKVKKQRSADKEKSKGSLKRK
In short: (§1)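 SPR at room temperature in 10 mM Hepes pH 7.4, 150 mM NaCl, 3.4 mM EDTA, 0.005% Tween20. Biotinylated peptides captured on the chip to 20-40 RU. FPLC-purified GST-SHP-1 N-SH2 was injected 5 min at 30 µL/min, then dissociation was followed. Blank flow cell subtracted. Equilibrium RU vs domain concentration was fit to a one-site hyperbola for Kd.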

[2] = target: T1, Tyrosine-protein phosphatase non-receptor type 6; assay: Concentration required to stimulate SHP-1 enzymatic activity by 50%
In short: (§2)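 SHP-1 activity on p-nitrophenyl phosphate (10 mM) in 50 mM Hepes pH 7.4, 50 mM NaCl, 1 mM EDTA, 1 mM TCEP with 0-500 µM peptide. Enzyme (0.5 µg) added last, 30 min at room temperature, stopped with 1 M NaOH, A405 read. Activity relative to no-peptide enzyme. Duplicates, mean of three independent experiments. Not active: maximal activity ≤0.4 relative to Ros pY2267.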

[3] = target: T1, Tyrosine-protein phosphatase non-receptor type 6; assay: Dissociation constant for the interaction with the GST-N-SH2 domain of SHP-1; nb is no binding; in short: as §1
[4] = target: T1, Tyrosine-protein phosphatase non-receptor type 6; assay: Concentration required to stimulate SHP-1 enzymatic activity by 50%; not active; in short: as §2

| Structure (SMILES) | Kd [1] [nM] | EC50 ([2]; read-out: EC50) [µM] | EC50 [2] | Kd [3] | EC50 [4] |
| --- | --- | --- | --- | --- | --- |
| CC(C)C[C@H](NC(=O)[C@@H](NC(=O)[C@H](CCc1ccccc1)NC(=O)[C@H](Cc1ccc(OP(=O)(O)O)cc1)NC(=O)[C@H](CC(N)=O)NC(=O)[C@H](CC(C)C)NC(=O)CNC(=O)[C@@H](N)CCC(=O)O)C(C)C)C(N)=O (H-EGLN[pY][hPhe]VL-NH2) | 900 | 140 | – | – | – |
| CSCC[C@@H]1NC(=O)[C@H](Cc2ccc(OP(=O)(O)O)cc2)NC(=O)[C@@H](NC(=O)[C@H](CC(C)C)NC(=O)CNC(=O)[C@@H](N)CCC(=O)O)CCCCNC(=O)NCC(=O)CC[C@@H](C(=O)N[C@@H](CC(C)C)C(=O)O)NC1=O (H-EGLK[pY]M[X1]L-OH; linker 4-7 via CO) | 210 | – | Not Active | – | – |
| CC[C@H](C)[C@H](NC(=O)[C@@H]1Cc2ccccc2CN1C(=O)[C@H](Cc1ccc(OP(=O)(O)O)cc1)NC(=O)[C@H](CC(N)=O)NC(=O)[C@H](CC(C)C)NC(=O)CNC(=O)[C@@H](N)CCC(=O)O)C(=O)N1Cc2ccccc2C[C@H]1C(N)=O (H-EGLN[pY][Tic]I[Tic]-NH2) | – | – | – | Not Active | Not Active |
| CSCC[C@@H]1NC(=O)[C@H](Cc2ccc(OP(=O)(O)O)cc2)NC(=O)[C@@H](NC(=O)[C@H](CC(C)C)NC(=O)CNC(=O)[C@@H](N)CCC(=O)O)CCCCNC(=O)CC[C@@H](C(=O)N[C@@H](CC(C)C)C(=O)O)NC1=O (H-EGLK[pY]MEL-OH; lactam 4-7) | – | – | – | Not Active | Not Active |
| CC(C)C[C@H](NC(=O)[C@@H](NC(=O)[C@H](Cc1ccccc1)NC(=O)[C@H](Cc1ccc(OP(=O)(O)O)cc1)NC(=O)[C@H](CC(N)=O)NC(=O)[C@H](CC(C)C)NC(=O)CNC(=O)[C@@H](N)CCC(=O)O)C(C)C)C(N)=O (H-EGLN[pY]FVL-NH2) | 690 | 70 | – | – | – |
| CSCC[C@@H]1NC(=O)[C@H](Cc2ccc(OP(=O)(O)O)cc2)NC(=O)[C@@H](NC(=O)[C@H](CC(C)C)NC(=O)CNC(=O)[C@@H](N)CCC(=O)O)CCCCNC(=O)NCC(=O)C[C@@H](C(=O)N[C@@H](CC(C)C)C(=O)O)NC1=O (H-EGLK[pY]M[X5]L-OH; linker 4-7 via CO) | 110 | – | – | – | Not Active |
| CC(C)C[C@H](NC(=O)[C@@H](NC(=O)[C@@H](NC(=O)[C@H](Cc1ccc(OP(=O)(O)O)cc1)NC(=O)[C@H](CC(N)=O)NC(=O)[C@H](CC(C)C)NC(=O)CNC(=O)[C@@H](N)CCC(=O)O)C(C)c1ccccc1)C(C)C)C(N)=O (stereo in doubt; 5b) | 160 | 220 | – | – | – |
| CSCC[C@H](NC(=O)[C@H](Cc1ccc(OP(=O)(O)O)cc1)NC(=O)[C@H](CC(N)=O)NC(=O)[C@H](CC(C)C)NC(=O)CNC(=O)[C@@H](N)CCC(=O)O)C(=O)N[C@H](C(=O)N[C@@H](Cc1ccccc1)C(N)=O)C(C)C (H-EGLN[pY]MVF-NH2) | 1000 | 140 | – | – | – |
| CSCC[C@H](NC(=O)[C@H](Cc1ccc(OP(=O)(O)O)cc1)NC(=O)[C@H](CC(N)=O)NC(=O)[C@H](CC(C)C)NC(=O)CNC(=O)[C@@H](N)CCC(=O)O)C(=O)N[C@H](C(=O)N[C@H](C(N)=O)C(O)c1ccccc1)C(C)C (stereo partly specified) (H-EGLN[pY]MV[X4]-NH2) | 290 | 85 | – | – | – |

The remaining compounds from weak to strong by Kd [1], led by results:

| Kd [1] [nM] | EC50 ([2]; read-out: EC50) [µM] | EC50 [2] | Kd [3] | EC50 [4] | Structure (SMILES) |
| --- | --- | --- | --- | --- | --- |
| 1440 | 160 | – | – | – | CSCC[C@H](NC(=O)[C@H](Cc1ccc(OP(=O)(O)O)cc1)NC(=O)[C@H](CC(N)=O)NC(=O)[C@H](CC(C)C)NC(=O)CNC(=O)[C@@H](N)CCC(=O)O)C(=O)N[C@H](C(=O)N[C@@H](CC(C)C)C(N)=O)C(C)C (H-EGLN[pY]MVL-NH2) |
| 1080 | 220 | – | – | – | CC(C)C[C@H](NC(=O)[C@@H](NC(=O)[C@@H](NC(=O)[C@H](Cc1ccc(OP(=O)(O)O)cc1)NC(=O)[C@H](CC(N)=O)NC(=O)[C@H](CC(C)C)NC(=O)CNC(=O)[C@@H](N)CCC(=O)O)C(O)c1ccccc1)C(C)C)C(N)=O (stereo partly specified) (H-EGLN[pY][X4]VL-NH2) |
| 240 | 50 | – | – | – | CC(C)C[C@H](NC(=O)[C@@H](NC(=O)[C@@H](NC(=O)[C@H](Cc1ccc(OP(=O)(O)O)cc1)NC(=O)[C@H](CC(N)=O)NC(=O)[C@H](CC(C)C)NC(=O)CNC(=O)[C@@H](N)CCC(=O)O)C(C)c1ccccc1)C(C)C)C(N)=O (stereo in doubt; 5a) |
| 230 | 60 | – | – | – | CCCC[C@H](NC(=O)[C@H](Cc1ccc(OP(=O)(O)O)cc1)NC(=O)[C@H](CC(N)=O)NC(=O)[C@H](CC(C)C)NC(=O)CNC(=O)[C@@H](N)CCC(=O)O)C(=O)N[C@H](C(=O)N[C@@H](Cc1ccccc1)C(N)=O)C(C)C (H-EGLN[pY][Nle]VF-NH2) |
